Measurements from ChEMBL document CHEMBL4177752, “Discovery of Novel Schizocommunin Derivatives as Telomeric G-Quadruplex Ligands That Trigger Telomere Dysfunction and the Deoxyribonucleic Acid (DNA) Damage Response” (J Med Chem, 2018).
Activity calls are given as the source filed them. No cut-off for these calls is given here.

How the values were obtained:
SiHa = test: Antiproliferative activity against human SiHa cells after 48 hrs by MTT assay; format: functional, cell-based
Outline: (§1)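 Cells seeded at 5.0×10^3 per well and exposed to a range of compound concentrations for 48 h. MTT (2.5 mg/mL solution) was then added for 4 h, formazan was dissolved in DMSO, and OD was read at 570 nm. HL-60 was grown in RPMI-1640 with 10% FBS, the other lines in DMEM with 10% FBS, at 37 °C and 5% CO2. Triplicates; IC50 taken from mean OD versus concentration curves.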

HL-60 = test: Antiproliferative activity against human HL60 cells after 48 hrs by MTT assay; format: functional, cell-based; details: HL-60, 48 h; outline: as §1
HeLa = test: Antiproliferative activity against human HeLa cells after 48 hrs by MTT assay; format: functional, cell-based; outline: as §1
[1] = Stabilization of F10T hairpin duplex DNA (unknown origin) assessed as change in melting temperature at 1 uM by FRET assay
Outline: (§2)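 FRET melting: 0.2 µM F21T or F10T (FAM/TAMRA-labelled), with or without 1.0 µM ligand, in 10 mM Tris-HCl pH 7.4 with 60 mM KCl. Excitation 470 nm, emission 530 nm, read every 1 °C from 37–99 °C at 1 °C/min with a 30 s hold. ΔTm = Tm(DNA+ligand) − Tm(DNA).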

Quadruplex DNA [2] = test: Stabilization of F21T telomeric G-quadruplex DNA (unknown origin) assessed as change in melting temperature at 1 uM by FRET assay; format: nucleic-acid assay; outline: as §2
Quadruplex DNA [3] = test: Binding affinity to HTG21 telomeric G-quadruplex DNA (unknown origin) by SPR method; format: nucleic-acid assay
Outline: (§3)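 SPR: biotinylated HTG21 or hairpin DNA (200 nM) was folded in 50 mM Tris-HCl pH 7.4 with 100 mM KCl and captured to about 1,000 RU on an NLC chip against a blank reference cell. Ligand at 0.625–40 µM was injected at 25 µL/min (400 s association, 300 s dissociation) at 25 °C. The chip was regenerated with 1 M KCl and blank sensorgrams were subtracted.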

U2OS = test: Antiproliferative activity against human U2OS cells after 48 hrs by MTT assay; format: functional, cell-based; outline: as §1
[4] = Binding affinity to hairpin duplex DNA (unknown origin) at 40 uM by SPR method; outline: as §3
A549 = test: Antiproliferative activity against human A549 cells after 48 hrs by MTT assay; format: functional, cell-based; details: A549, 48 h; outline: as §1
Quadruplex DNA [5] = test: Stabilization of F21T telomeric G-quadruplex DNA (unknown origin) at 1 uM in presence of non-fluorescent duplex DNA ds26 by FRET assay; format: nucleic-acid assay
Outline: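 Competition FRET: 0.2 µM F21T with 1 µM ligand, plus or minus unlabelled duplex ds26 at 3 µM (15-fold) or 10 µM (50-fold), in 10 mM Tris-HCl pH 7.4 with 60 mM KCl. Melting monitored at 470/530 nm over 37–99 °C.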

SMILES	IC50 (SiHa) [µM]	IC50 (HL-60) [µM]	IC50 (HeLa) [µM]	ΔTm [1] [°C]	ΔTm (Quadruplex DNA [2]) [°C]	Kd (Quadruplex DNA [3]) [µM]	IC50 (U2OS) [µM]	Activity [4]	IC50 (A549) [µM]	Activity (Quadruplex DNA [5])
CN(C)CCCN(C)c1cc2c(cc1F)/C(=C/c1nc3cc(N4CCN(C)CC4)c(F)cc3c(=O)[nH]1)C(=O)N2	3.5	3.2	12.8	0.2	15.6	> 40	9.4	inactive	10.4	
CN(C)CCCNc1cc2nc(/C=C3/C(=O)Nc4ccccc43)n(CCCN(C)C)c(=O)c2cc1F	30.5	8.2	27.1	0.1	9.2	> 40	28.4	inactive	18.2	
CN1CCN(c2cc3c(cc2F)/C(=C/c2nc4cc(N5CCN(C)CC5)c(F)cc4c(=O)[nH]2)C(=O)N3)CC1	> 50	12.3	> 50	0.1	12.2	> 40	> 50	inactive	> 50	
CN(C)CCCN(CCCN(C)C)c1cc2nc(/C=C3\C(=O)Nc4ccccc43)[nH]c(=O)c2cc1F	10.1	16.1	48.6	0.2	12.6	23	> 50	inactive	> 50	
CN(C)CCCN(C)c1cc2c(cc1F)/C(=C/c1nc3cc(NCCN(C)C)c(F)cc3c(=O)[nH]1)C(=O)N2	7.6	5.6	22.6	0.3	20.1	14	9.2	inactive	12.4	
O=C1Nc2ccccc2/C1=C/c1nc2cc(NCCCN3CCOCC3)c(F)cc2c(=O)[nH]1	> 50	> 50	> 50	0.1	8.6	> 40	> 50	inactive	> 50	
CCN(CC)CCCNc1cc2nc(/C=C3\C(=O)Nc4cc(N5CCN(C)CC5)c(F)cc43)[nH]c(=O)c2cc1F	7.9	5.7	9.6	0.1	25.3	4.9	10.2	inactive	6.1	
CN1CCN(c2ccc3c(c2)NC(=O)/C3=C\c2nc3cc(NCCN4CCCC4)c(F)cc3c(=O)[nH]2)CC1	10.9	3.6	17.4	0.2	18.6	> 40	6.4	inactive	4.1	
CCN(CC)CCCNc1cc2nc(/C=C3\C(=O)Nc4ccccc43)[nH]c(=O)c2cc1F	23.4	7.5	> 50	0.1	10	> 40	12.6	inactive	8.6	
CN(C)CCCNc1c2ccccc2nc2c1[nH]c1ccccc12				5.2	11.6					inactive
CN1CCN(c2cc3c(cc2F)/C(=C/c2nc4cc(NCCCn5ccnc5)c(F)cc4c(=O)[nH]2)C(=O)N3)CC1	> 50	> 50	> 50	0.5	11.5	21	> 50	inactive	> 50	
CN(C)CCCNc1ccc2c(=O)[nH]c(/C=C3\C(=O)Nc4cc(N5CCN(C)CC5)ccc43)nc2c1	11.5	4.3	49	0.1	16.5	> 40	14.1	inactive	19	
CCN(CC)CCCNc1cc2nc(/C=C3\C(=O)Nc4cc(N5CCN(C)CC5)ccc43)[nH]c(=O)c2cc1F	2.8	5.4	10	0.2	20.6	7.4	7.6	inactive	2.3	
